What was measured:
Mus musculus [1] = organism: Mus musculus; assay: Protection index, ratio of TD50 to ED50 by MES test for albino mouse; format: functional
How it was run: (§1)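 Mice were trained on a 3.2 cm rod turning at 6 rpm, then dosed ip at 20–1000 µmol/kg and tested at 0.5 h. […] PI = TD50/ED50, with ED50 from the MES test.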

[2] = Neurotoxicity in ip dosed albino mouse during 1 min by rotarod test; format: toxicity, organism-based; conditions: in vivo; how it was run: as §1
Mus musculus [3] = assay: Anticonvulsant activity in ip dosed albino mouse assessed as absence of hind limb tonic extension after 0.5 hrs by MES test; format: functional, Hindlimb; conditions: for ED50: Mus musculus, albino, Hindlimb, ip, 0.5 h
How it was run: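 Mice given compound ip at 20–1000 µmol/kg, suspended in 0.5% methyl cellulose/water. Seizure induced 0.5 h later by electroconvulsometer, 50 mA, 60 cycle alternating current, 0.25 s via ear clip electrodes. Protection is reduced duration or absence of hind limb tonic extension. ED50 from at least three doses giving 10–90% protection.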

Mus musculus [4] = assay: Anticonvulsant activity in ip dosed albino mouse treated 0.5 hrs before PTZ challenge by scPTZ test; format: functional
How it was run: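 Compound given ip (20–1000 µmol/kg in 0.5% methyl cellulose) 0.5 h before pentylenetetrazole, which was dissolved in 0.9% NaCl and injected subcutaneously in the posterior midline of mice. Onset and severity of convulsions were scored, and ED50 was derived.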

Row | Compound | PI (Mus musculus [1]) | TD50 at 1 min [2] [µmol/kg] | pED50 (Mus musculus [3]) | ED50 (Mus musculus [3]) [µmol/kg] | ED50 (Mus musculus [4]) [µmol/kg]
1 | COc1ccc(/C=C/C(=O)Nc2nc3ccccc3s2)cc1 | 1.24 | 540 | 3.36 | 435 | –
2 | COc1ccc(/C=C/C(=O)Nc2nc3ccc(C)cc3s2)cc1O | 1.18 | 321 | 3.57 | 271 | –
3 | O=C(/C=C/c1ccc(O)cc1)Nc1nc2ccccc2s1 | 1.78 | 925 | 3.29 | 517 | –
4 | CC(=O)N1N=C(Nc2nc3ccc(Cl)cc3s2)CC1c1ccccc1 (stereo unspecified) | 1.52 | 245 | 3.79 | 161 | –
5 | Cc1ccc2nc(NC(=O)/C=C/c3ccco3)sc2c1 | 1.19 | 603 | 3.3 | 505 | –
6 | O=C(/C=C/c1ccc(Cl)cc1)Nc1nc2ccc([N+](=O)[O-])cc2s1 | 3.03 | 787 | 3.59 | 259 | –
7 | CC(=O)N1N=C(Nc2nc3ccccc3s2)CC1c1ccc(O)cc1 (stereo unspecified) | 2.06 | 513 | 3.6 | 249 | –
8 | COc1ccc(C2CC(Nc3nc4ccc(Cl)cc4s3)=NN2C(C)=O)cc1O (stereo unspecified) | 2.16 | 276 | 3.89 | 127 | 132
9 | COc1ccc(/C=C/C(=O)Nc2nc3ccc(Cl)cc3s2)cc1O | 1.46 | 470 | 3.51 | 320 | –
10 | CC(=O)N1N=C(Nc2nc3ccccc3s2)CC1c1ccc(Cl)cc1 (stereo unspecified) | 1.73 | 364 | 3.68 | 209 | –
11 | O=C(/C=C/c1ccc(Cl)cc1)Nc1nc2ccc(Cl)cc2s1 | 2.82 | 576 | 3.69 | 204 | –
12 | COc1ccc(C2CC(Nc3nc4ccc([N+](=O)[O-])cc4s3)=NN2C(C)=O)cc1 (stereo unspecified) | 1.69 | 246 | 3.84 | 145 | 149
13 | CC(=O)N1N=C(Nc2nc3ccc([N+](=O)[O-])cc3s2)CC1c1ccc(O)cc1 (stereo unspecified) | 1.29 | 210 | 3.79 | 162 | –
14 | CC(=O)N1N=C(Nc2nc3ccc(C)cc3s2)CC1c1ccco1 (stereo unspecified) | 1.51 | 243 | 3.79 | 160 | –
15 | COc1ccc(C2CC(Nc3nc4ccc([N+](=O)[O-])cc4s3)=NN2C(C)=O)cc1O (stereo unspecified) | 1.43 | 256 | 3.75 | 178 | –
16 | O=C(/C=C/c1ccco1)Nc1nc2ccc(Cl)cc2s1 | 1.2 | 658 | 3.26 | 544 | –
17 | O=C(/C=C/c1ccc(O)cc1)Nc1nc2ccc(Cl)cc2s1 | 1.28 | 413 | 3.49 | 322 | –
18 | Cc1ccc2nc(NC(=O)/C=C/c3ccccc3)sc2c1 | 1.4 | 534 | 3.42 | 380 | –
19 | O=C(/C=C/c1ccccc1)Nc1nc2ccc([N+](=O)[O-])cc2s1 | 1.3 | 633 | 3.31 | 485 | –
20 | COc1ccc(C2CC(Nc3nc4ccccc4s3)=NN2C(C)=O)cc1 (stereo unspecified) | 1.63 | 369 | 3.65 | 226 | –
21 | O=C(/C=C/c1ccccc1)Nc1nc2ccc(Cl)cc2s1 | 1.34 | 570 | 3.37 | 425 | –

Row | Compound | PI (Mus musculus [1]) | TD50 at 1 min [2] [µmol/kg] | pED50 (Mus musculus [3]) | ED50 (Mus musculus [3]) [µmol/kg] | ED50 (Mus musculus [4]) [µmol/kg]
22 | Cc1ccc2nc(NC(=O)/C=C/c3ccc(Cl)cc3)sc2c1 | 2.67 | 408 | 3.82 | 152 | –
23 | CC(=O)N1N=C(Nc2nc3ccc([N+](=O)[O-])cc3s2)CC1c1ccc(Cl)cc1 (stereo unspecified) | 2.48 | 328 | 3.88 | 132 | 138
24 | O=C(/C=C/c1ccc(O)cc1)Nc1nc2ccc([N+](=O)[O-])cc2s1 | 1.57 | 602 | 3.42 | 382 | –
25 | COc1ccc(C2CC(Nc3nc4ccccc4s3)=NN2C(C)=O)cc1O (stereo unspecified) | 1.47 | 382 | 3.59 | 259 | –
26 | O=C(/C=C/c1ccco1)Nc1nc2ccccc2s1 | 1.15 | 898 | 3.11 | 781 | –
27 | Cc1ccc2nc(NC(=O)/C=C/c3ccc(O)cc3)sc2c1 | 1.42 | 387 | 3.57 | 271 | –
28 | O=C(/C=C/c1ccc(Cl)cc1)Nc1nc2ccccc2s1 | 1.1 | 402 | 3.44 | 367 | –
29 | CC(=O)N1N=C(Nc2nc3ccc([N+](=O)[O-])cc3s2)CC1c1ccco1 (stereo unspecified) | 1.29 | 355 | 3.56 | 274 | –
30 | O=C(/C=C/c1ccccc1)Nc1nc2ccccc2s1 | 1.28 | 832 | 3.19 | 646 | –
31 | COc1ccc(/C=C/C(=O)Nc2nc3ccc(Cl)cc3s2)cc1 | 1.79 | 465 | 3.59 | 259 | –
32 | COc1ccc(/C=C/C(=O)Nc2nc3ccccc3s2)cc1O | 1.12 | 556 | 3.31 | 495 | –
33 | COc1ccc(/C=C/C(=O)Nc2nc3ccc([N+](=O)[O-])cc3s2)cc1 | 1.47 | 466 | 3.5 | 315 | –
34 | CC(=O)N1N=C(Nc2nc3ccccc3s2)CC1c1ccccc1 (stereo unspecified) | 1.57 | 498 | 3.5 | 315 | –
35 | CC(=O)N1N=C(Nc2nc3ccc(Cl)cc3s2)CC1c1ccco1 (stereo unspecified) | 1.82 | 387 | 3.67 | 212 | –
36 | O=C(/C=C/c1ccco1)Nc1nc2ccc([N+](=O)[O-])cc2s1 | 1.39 | 834 | 3.22 | 597 | –
37 | COc1ccc(/C=C/C(=O)Nc2nc3ccc([N+](=O)[O-])cc3s2)cc1O | 2.13 | 793 | 3.43 | 372 | –
38 | CC(=O)N1N=C(Nc2nc3ccc(Cl)cc3s2)CC1c1ccc(O)cc1 (stereo unspecified) | 1.97 | 210 | 3.97 | 106 | 107
39 | COc1ccc(/C=C/C(=O)Nc2nc3ccc(C)cc3s2)cc1 | 2.24 | 468 | 3.68 | 209 | –
40 | CC(=O)N1N=C(Nc2nc3ccccc3s2)CC1c1ccco1 (stereo unspecified) | 1.41 | 538 | 3.42 | 382 | –
41 | CC(=O)N1N=C(Nc2nc3ccc([N+](=O)[O-])cc3s2)CC1c1ccccc1 (stereo unspecified) | 1.65 | 357 | 3.67 | 216 | –
42 | O=C1NC(=O)C(c2ccccc2)(c2ccccc2)N1 [PHENYTOIN] | 8.01 | 110 | – | 13.8 | –

Source: ChEMBL document CHEMBL1156127, “Synthesis, anticonvulsant activity and 3D-QSAR study of some prop-2-eneamido and 1-acetyl-pyrazolin derivatives of aminobenzothiazole” (Eur J Med Chem, 2010)
